An excerpt weighted towards active compounds, which were near 3.7% of everything screened.
NPY1 pot ag = potentiates or activates human NPY-Y1 receptor; P25929; NPY-Y1 expressing cells, potentiator/agonist activation; activation, % at 3.6 µM; actives 0.37% (n = 220,000); AID 1304; in the data active means activation above about 33%, passing the limit was not always enough;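 further: cells stimulated with NPY at EC10 then isoproterenol at EC100; 0% = low agonist plus stimulus and 100% = saturating agonist plus stimulus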
NPY-Y1 antag = blocks the human neuropeptide Y Y1 receptor | P25929 | HEK293-CNG Y1 cells, membrane potential fluorescence; NPY at EC95, then isoproterenol | inhibition, % at 3.6 µM | actives 1% (n = 200,000);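 active means inhibition above the campaign mean inhibition of all tested compounds plus 3 SD, cut at about 20% in these data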;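 further: 0% = DMSO wells given NPY plus isoproterenol and 100% = isoproterenol alone without NPY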
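Material: HEK293 cells co-expressing NPY Y1 receptor and cyclic-nucleotide gated channel. Timing: compound incubation 1 h at room temperature, readout 45 min post-stimulation. Signal: fluorescence, membrane potential probe.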
KCC2 mod = modulates chloride dependent transport by human KCC2; actives 2.2% (n = 190,000); Q9H2X9; KCC2 cells, thallium flux FluoZin-2 fluorescence; AID 1456; B-score of Tl+ flux slope (higher = more flux/activation; lower = inhibition) at 10 µM;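 active means thallium flux slope and its plate-corrected score both differing from the plate sample mean at a set confidence after two filtering rounds, in either direction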;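 further: slope of fluorescence scaled to starting intensity during 10 to 20 s after thallium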
NPY2 pot ag = potentiators or agonists of human neuropeptide Y receptor Y2; P49146; cells expressing NPY-Y2, potentiator/agonist read-out; activation, % at 3.6 µM; actives 0.45% (n = 220,000); in the data active means activation above about 27%;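 further: cells stimulated with NPY near EC25 plus isoproterenol at EC100; 0% = vehicle plus submaximal agonist and 100% = vehicle plus saturating agonist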
Target sequence (P49146 whole entry, looked up): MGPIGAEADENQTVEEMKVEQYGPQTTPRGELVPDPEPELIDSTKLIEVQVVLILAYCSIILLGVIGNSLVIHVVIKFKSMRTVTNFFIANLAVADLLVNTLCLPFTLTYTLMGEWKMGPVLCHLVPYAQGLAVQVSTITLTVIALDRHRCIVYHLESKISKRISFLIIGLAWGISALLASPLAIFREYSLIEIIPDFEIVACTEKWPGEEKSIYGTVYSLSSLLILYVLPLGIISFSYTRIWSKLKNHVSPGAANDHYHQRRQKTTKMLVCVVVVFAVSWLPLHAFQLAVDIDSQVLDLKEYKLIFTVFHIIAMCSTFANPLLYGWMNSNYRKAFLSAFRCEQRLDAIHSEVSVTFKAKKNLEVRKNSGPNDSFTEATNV
Furin inhibitor = human furin inhibition; actives 0.061% (n = 220,000); AID 463115; P09958; purified furin, fluorogenic substrate cleavage; inhibition, % at 20 µM or 30 µM; in the data active means inhibition above about 25%
NPY Y2 blocker = NPY-Y2 (human) receptor antagonism; inhibition, % at 2.7 µM; actives 0.99% (n = 140,000); NPY-Y2 expressing cells, antagonist mode; in the data active means inhibition above about 17%;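 further: 0% = vehicle with agonist challenge and 100% = reference antagonist with challenge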
KCC2 secondary = confirmation of human KCC2 transport modulators; HEK293-KCC2, thallium flux, FluoZin2 fluorescence; active compounds read high; shares compounds with KCC2 mod; actives 15% (n = 3,700); normalised thallium flux (F/F0 slope) at 10 µM;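 active means thallium flux slope above the same plate's solvent-only control mean plus 3 SD; inconclusive means the two replicate wells disagree; inactive means no significant difference from solvent-only control wells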
KCC2 bumet counter = thallium flux despite bumetanide block in KCC2 cells, secondary assay 3; shares compounds with KCC2 mod; HEK293-KCC2 + bumetanide/ouabain, thallium flux FluoZin2; active compounds read high; normalized thallium flux at 10 µM; actives 49% (n = 3,700); AID 1714;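 active means thallium entry rate above the same plate's blocked-transporter control wells by more than 3 SD; inconclusive means the two repeat wells disagree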;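 further: raw slope of fluorescence over initial fluorescence between 10 and 20 s after thallium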
KCC2 secondary2 = confirmation of human KCC2 transport modulators; shares compounds with KCC2 mod; HEK293-KCC2, thallium flux FluoZin2 fluorescence; actives lie on both sides; F/F0 rise rate, 10–20 s post-thallium; normalized thallium flux at 10 µM; actives 23% (n = 3,700);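 active means thallium flux slope more than 3 SD above or below the plate's solvent-only control mean, mostly below; inconclusive means the two repeat wells disagreed; inactive means no significant shift from solvent-only controls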;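 further: raw slope with 0.1% DMSO as baseline and bumetanide as block control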
HEK counter1 = parental HEK flux effect, counter-screen | shares compounds with KCC2 mod | HEK293 parental cells, thallium flux FluoZin2, ouabain; baseline-ratio fluorescence slope, 10–20 s after thallium | thallium flux rate (normalised fluorescence) at 10 µM | actives 46% (n = 3,700) | AID 1716;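 active means thallium flux rate significantly above the same plate's solvent-only control wells, beyond their mean plus 3 SD; inconclusive means the two replicate wells gave conflicting results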
KCC2 ouabain = confirmation of human KCC2 modulators with ouabain; shares compounds with KCC2 mod; HEK293-KCC2, thallium flux FluoZin2 fluorescence; bidirectional: low = inhibitor, high = activator; raw Tl+ flux slope (below DMSO = inhibition, above = activation) at 10 µM; actives 48% (n = 3,700); AID 1717;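 active means thallium flux slope beyond 3 SD from same-plate DMSO control mean in most replicates, usually higher, sometimes lower; inconclusive means repeat tests gave conflicting results; inactive means no significant difference from controls in most replicates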;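 further: slope of initial-normalized fluorescence between seconds 10 and 20 after thallium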
HEK293 Tl flux2 = parental HEK flux effect, counter-screen 2; shares compounds with KCC2 mod; HEK293 parental, thallium flux FluoZin-2 fluorescence slope; thallium flux slope at 10 µM; actives 33% (n = 3,700); AID 1718;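 active means thallium flux slope above the same plate's solvent-control mean plus 3 SD in both duplicate wells; inconclusive means duplicate wells that disagreed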;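 further: run without ouabain in cells lacking the KCC2 cotransporter; slope of fluorescence scaled to its starting value between 10 and 20 s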
Numbers without * were called inactive; ? = inconclusive; · = not tested or not shown.

SMILES	NPY1 pot ag	NPY-Y1 antag	KCC2 mod	NPY2 pot ag	Furin inhibitor	NPY Y2 blocker	KCC2 secondary	KCC2 bumet counter	KCC2 secondary2	HEK counter1	KCC2 ouabain	HEK293 Tl flux2
Cc1ccc(/C=C2\SC(N3CCN(C(c4ccccc4)c4ccccc4)CC3)=NC2=O)o1	-1	5	-0.5	-8	3	0	·	·	·	·	·	·
Cc1onc(-c2ccccc2)c1C(=O)NNC(=S)NC(=O)/C=C/c1ccccc1	-14	8	6.3*	-5	-26	2	0.013*	0.037*	0.035	0.017*	0.035*	0.012*
CCn1nnc(NC(=S)NC(=O)c2ccc(-c3cccc(Cl)c3)o2)n1	-27	·	67*	-11	-16	·	?	0.085*	0.065*	0.057*	0.066*	0.054*
N#Cc1c(NC(=O)c2cccnc2)sc2c1CCC2	-4	-2	0.085	-10	-10	5	·	·	·	·	·	·
CCc1ccc(NC(=O)CCn2c(=O)oc3ccccc32)cc1	20	4	·	2	-26	1	0.0072	0.004	0.028	0.0071	?	0.0095
COc1ccc(N2C(=S)NC3c4cc(Cl)ccc4OC2(C)C3C(=O)N(C)C)cc1 (stereo unspecified)	32	-6	-1.3	19	-20	·	·	·	·	·	·	·
O=C(Nc1ccc(OC(F)(F)F)cc1)c1[nH]ncc1[N+](=O)[O-]	9	-2	13*	10	-32	·	0.0081	0.02*	0.033	0.022*	?	0.016*
CCOC(=O)C1=C(CN2CCCCC2)NC(=O)NC1c1cc(C)ccc1C (stereo unspecified)	-19	10	·	-5	-3	17	0.0056	0.0043	0.031	0.0073	0.019	0.01
CCOC(=O)C1CCCN(C(=O)c2cc3c(-c4cccc(OC)c4)nn(C)c3s2)C1 (stereo unspecified)	-15	3	-1.2	-15	-19	7	·	·	·	·	·	·
O=C(N/N=C/c1cccnc1)c1cccs1	12	·	-3.7*	7	-13	·	0.0067	0.0049	0.033	0.0075	0.019	0.01
Cc1ccc(S(=O)(=O)N(CCC(=O)O)Cc2ccc(Cl)cc2)cc1	-22	9	·	-23	-13	3	0.0059	0.0067*	0.022*	0.0072	0.013*	0.011
CCCCN(C)CCCNC(=O)C1CC(=O)N(Cc2ccc(OC)cc2)C1 (stereo unspecified)	-9	0	·	0	-13	-4	0.009	0.0051	0.031	0.0075	0.019	0.011
CC(C)NC(=S)N/N=C/c1sc(N2CCCCC2)nc1-c1cccs1	1	1	3.1*	-9	-8	-1	0.011	0.011*	0.034	0.0099*	0.025	0.01
Cc1ccc(CN(C)C(=O)c2cc(COc3ccc(F)cc3Cl)on2)o1	-13	20*	·	-18	-26	·	0.007	0.0053	0.026*	0.0072	?	0.01
O=[N+]([O-])c1cc(Cl)cc(/C=N/NC(=S)Nc2ccc(S(=O)(=O)N3CCOCC3)cc2)c1O	35	·	-2.7	25	-12	·	·	·	·	·	·	·
COc1ccc(CNC(=O)c2sc3nc4c(c(C(F)(F)F)c3c2N)CCC4)cc1	-14	-1	-0.6	-5	-19	1	·	·	·	·	·	·
Cc1c(NS(=O)(=O)c2ccc3c(c2)OCCO3)cccc1-c1nc2cccnc2s1	21	-1	-1.3	12	-37	2	·	·	·	·	·	·
